According to ChEMBL document CHEMBL2040734, “Benzothiazoles: search for anticancer agents” (2012):

Experiments:
Assay type in all cases: functional
RXF 393 = test: Cytotoxicity against human RXF393 cells assessed as cell growth at 10 uM after 48 hrs by sulforhodamine B assay; details: RXF 393, 48 h, read-out: Activity
MDA-MB-435 = test: Cytotoxicity against human MDA-MB-435 cells assessed as cell growth at 10 uM after 48 hrs by sulforhodamine B assay; details: MDA-MB-435, 48 h, read-out: Activity
MOLT-4 = test: Cytotoxicity against human MOLT4 cells assessed as cell growth at 1 uM after 48 hrs by sulforhodamine B assay; details: MOLT-4, 48 h, read-out: Activity
DU-145 = test: Cytotoxicity against human DU145 cells assessed as cell growth at 10 '-5 M after 48 hrs by sulforhodamine B assay; details: DU-145, 48 h, read-out: Activity
Procedure, shortened: (§1)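 Primary one-dose screen across the NCI 60-line panel at 10 µM. Cells were grown in RPMI 1640 with 5% FBS and 2 mM L-glutamine and held 24 h before drug. Drug was diluted from a DMSO concentrate. Exposure was 48 h at 37 °C, 5% CO2. Cells were fixed with TCA and stained with SRB, with absorbance read at 515 nm. Percent growth was calculated against time-zero and untreated control.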

SN12C [1] = test: Cytotoxicity against human SN12C cells assessed as cell growth at 100 uM after 48 hrs by sulforhodamine B assay; details: read-out: Activity
OVCAR-8 [2] = test: Cytotoxicity against human OVCAR8 cells assessed as cell growth at 0.1 uM after 48 hrs by sulforhodamine B assay; details: OVCAR-8, 48 h, read-out: Activity
UACC-257 [3] = test: Cytotoxicity against human UACC257 cells assessed as cell growth at 0.01 uM after 48 hrs by sulforhodamine B assay; details: UACC-257, 48 h, read-out: Activity
KM12 = test: Cytotoxicity against human KM12 cells assessed as cell growth at 0.1 uM after 48 hrs by sulforhodamine B assay; details: KM12, 48 h, read-out: Activity
EKVX = test: Cytotoxicity against human EKVX cells assessed as cell growth at 1 uM after 48 hrs by sulforhodamine B assay; details: read-out: Activity
Procedure, shortened: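 Five-dose NCI panel run at 0.01, 0.1, 1, 10 and 100 µM. Cells were in RPMI 1640 with 5% FBS and 2 mM L-glutamine, seeded at 5000–40,000 cells/well and pre-incubated 24 h. Drug was diluted from a DMSO stock into medium with 50 µg/ml gentamicin. Exposure was 48 h at 37 °C, 5% CO2. Cells were fixed with cold TCA and stained with 0.4% SRB, read at 515 nm. Percent growth came from time-zero, control and test absorbances.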

NCI-H226 = test: Growth inhibition of human NCI-H226 cells after 48 hrs by sulforhodamine B assay; details: NCI-H226, 48 h
Procedure, shortened: (§2)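 Adherent NCI-60 lines were grown in RPMI 1640 with 5% FBS and 2 mM L-glutamine, plated at 5000–40,000 cells/well and preincubated 24 h. They were then exposed to five concentrations (0.01–100 µM, from a DMSO stock) for 48 h at 37 °C, 5% CO2. Cells were fixed with cold TCA (10% final, 60 min, 4 °C) and stained with 0.4% SRB. Dye was solubilized in 10 mM Tris base and A515 read. GI50 was derived from time-zero, control and treated absorbances.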

BT-549 = test: Cytotoxicity against human BT549 cells assessed as cell growth at 10 '-5 M after 48 hrs by sulforhodamine B assay; details: BT-549, 48 h, read-out: Activity
Procedure, shortened: (§3)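 Primary NCI-60 single-dose screen at 10 µM. Cells were grown in RPMI 1640 with 5% FBS and 2 mM L-glutamine and plated 24 h before drug addition. Compound was solubilized in DMSO, then exposed for 48 h at 37 °C under 5% CO2. Cells were TCA-fixed and stained with SRB, and absorbance was read at 515 nm. Growth was expressed relative to time-zero and untreated controls.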

TK-10 = test: Cytotoxicity against human TK10 cells assessed as cell growth at 10 uM after 48 hrs by sulforhodamine B assay; details: TK-10, 48 h, read-out: Activity
SK-OV-3 = test: Growth inhibition of human SKOV3 cells after 48 hrs by sulforhodamine B assay; details: SK-OV-3, 48 h; procedure, shortened: as §2
HCC 2998 = test: Growth inhibition of human HCC2998 cells after 48 hrs by sulforhodamine B assay; details: HCC 2998, 48 h; for CC50: read-out: LC50 (the source's name); procedure, shortened: as §2
T47D = test: Cytotoxicity against human T47D cells assessed as cell growth at 0.1 uM after 48 hrs by sulforhodamine B assay; details: read-out: Activity
UO-31 = test: Cytotoxicity against human UO31 cells assessed as cell growth at 1 uM after 48 hrs by sulforhodamine B assay; details: UO-31, 48 h, read-out: Activity
RPMI-8226 = test: Cytotoxicity against human RPMI8226 cells assessed as cell growth at 10 uM after 48 hrs by sulforhodamine B assay; details: RPMI-8226, 48 h, read-out: Activity
UACC-257 [4] = test: Cytotoxicity against human UACC257 cells assessed as cell growth at 0.1 uM after 48 hrs by sulforhodamine B assay; details: UACC-257, 48 h, read-out: Activity
HOP-62 = test: Cytotoxicity against human HOP62 cells assessed as cell growth at 10 '-5 M after 48 hrs by sulforhodamine B assay; details: HOP-62, 48 h, read-out: Activity; procedure, shortened: as §1
SN12C [5] = test: Cytotoxicity against human SN12C cells assessed as cell growth at 0.1 uM after 48 hrs by sulforhodamine B assay; details: read-out: Activity
OVCAR-5 = test: Cytotoxicity against human OVCAR5 cells assessed as cell growth at 1 uM after 48 hrs by sulforhodamine B assay; details: OVCAR-5, 48 h, read-out: Activity
OVCAR-8 [6] = test: Cytotoxicity against human OVCAR8 cells assessed as cell growth at 10 '-5 M after 48 hrs by sulforhodamine B assay; details: OVCAR-8, 48 h, read-out: Activity
A549 [7] = test: Growth inhibition of human A549 cells after 48 hrs by sulforhodamine B assay; details: A549, 48 h
Procedure, shortened: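 Cells were in RPMI 1640 with 5% FBS and pre-incubated 24 h. Read-out was TCA fixation, SRB staining and absorbance at 515 nm. GI50 was the concentration where [(Ti−Tz)/(C−Tz)]×100 = 50, taken from log concentration vs % growth curves. It is given as ">" the top concentration when not reached.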

A549 [8] = test: Cytotoxicity against human A549 cells assessed as cell growth at 10 '-5 M after 48 hrs by sulforhodamine B assay; details: A549, 48 h, read-out: Activity; procedure, shortened: as §3
A498 = test: Cytotoxicity against human A498 cells assessed as cell growth at 100 uM after 48 hrs by sulforhodamine B assay; details: A498, 48 h, read-out: Activity
Procedure, shortened: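 NCI-60 five-dose screen. Cells were grown in RPMI 1640 with 5% FBS and 2 mM L-glutamine and preincubated 24 h. Compound (DMSO stock) was tested at 0.01, 0.1, 1, 10 and 100 µM for 48 h at 37 °C. Cells were fixed in situ with cold TCA (final 10%) and stained with 0.4% SRB. A515 was read, and percent growth was calculated against time-zero and control plates.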

Compound	growth at 10 µM (RXF 393) [%]	growth at 10 µM (MDA-MB-435) [%]	growth at 1 µM (MOLT-4) [%]	growth at 10 µM (DU-145) [%]	growth at 100 µM (SN12C [1]) [%]	growth at 0.1 µM (OVCAR-8 [2]) [%]	growth at 0.01 µM (UACC-257 [3]) [%]	growth at 0.1 µM (KM12) [%]	growth at 1 µM (EKVX) [%]	GI50 (NCI-H226) [µM]	LC50 (NCI-H226) [µM]	TGI (NCI-H226) [µM]	growth at 10 µM (BT-549) [%]	growth at 10 µM (TK-10) [%]	LC50 (SK-OV-3) [µM]	TGI (SK-OV-3) [µM]	GI50 (HCC 2998) [µM]	TGI (HCC 2998) [µM]	CC50 (HCC 2998) [µM]	growth at 0.1 µM (T47D) [%]	also measured
Cc1ccc2nc(Nc3c(C)cccc3C)sc2c1	27	-26	76	62.1	52	105	101	103	62	> 100	> 100	> 100	37.1	71	> 100	> 100	> 100	> 100	> 100	96	growth at 1 µM (UO-31): 73%; growth at 10 µM (RPMI-8226): 55%; growth at 0.1 µM (UACC-257 [4]): 99%; growth at 10 µM (HOP-62): 45.7%; growth at 0.1 µM (SN12C [5]): 86%; growth at 1 µM (OVCAR-5): 79%; growth at 10 µM (OVCAR-8 [6]): 56.4%; LC50 (concentration killing 50% of cells) (A549 [7]): > 100 µM; TGI (A549 [7]): > 100 µM; growth at 10 µM (A549 [8]): 32.6%; growth at 100 µM (A498): 60%
Clc1cccc(Cl)c1Nc1nc2cccc(Cl)c2s1	-73	-77	52	-7.04	-84	101	102	101	15	1.18	6.95	2.86	-67.8	-86	5.95	3.08	1.34	2.78	5.74	102	GI50 (SK-OV-3): 1.6 µM; growth at 1 µM (UO-31): 26%; growth at 10 µM (RPMI-8226): -19%; growth at 0.1 µM (UACC-257 [4]): 101%; growth at 10 µM (HOP-62): -38.2%; growth at 0.1 µM (SN12C [5]): 85%; growth at 1 µM (OVCAR-5): 79%; growth at 10 µM (OVCAR-8 [6]): -13.8%; GI50 (A549 [7]): 1.11 µM; LC50 (concentration killing 50% of cells) (A549 [7]): 7.47 µM; TGI (A549 [7]): 2.87 µM; growth at 10 µM (A549 [8]): 0.55%; growth at 100 µM (A498): -92%
